In article PMC3979583 (ACS medicinal chemistry letters, 2013):
Like-named read-outs stand apart in the source and are kept apart here.

Experiments:
Assay type in all cases: cell-based
[1] = cytotoxicity assay; details: 5 μM
[2] = target: human CB2 receptors (Homo sapiens, UniProt P34972)
[3] = tested on: osteoclast (OCL) formation; assay: osteoclast; details: mouse bone marrow mononuclear cells, RANKL plus MCSF
How it was run: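 Test compound was given at concentrations including 0.1, 1 and 5 μM, alongside a vehicle control. The read-out was inhibition of osteoclastogenesis, expressed as percent suppression of osteoclast formation. Each experiment was run in triplicate, and data were reported as means ± standard deviation.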

Chain of human CB2 receptors (P34972 whole entry): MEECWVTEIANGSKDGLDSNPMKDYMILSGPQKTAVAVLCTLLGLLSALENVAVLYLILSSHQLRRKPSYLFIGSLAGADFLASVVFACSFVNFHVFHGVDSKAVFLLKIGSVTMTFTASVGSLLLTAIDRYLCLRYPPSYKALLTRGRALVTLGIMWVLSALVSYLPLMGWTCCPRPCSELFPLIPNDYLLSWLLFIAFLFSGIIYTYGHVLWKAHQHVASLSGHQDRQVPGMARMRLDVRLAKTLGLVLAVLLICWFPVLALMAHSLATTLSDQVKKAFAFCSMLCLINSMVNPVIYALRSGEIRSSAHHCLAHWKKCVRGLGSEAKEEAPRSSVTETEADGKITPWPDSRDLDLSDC

## CCN(CC)c1ccc(CN(c2ccccc2)S(=O)(=O)c2ccc(C)cc2)cc1 [Compound 34]
[1]
  cytotoxic effects: without showing any cytotoxic effects
[2]
  functional behaviour at CB2 receptor: behaved as CB2 receptor inverse agonists
[3]
  inhibition of osteoclastogenesis (in words): great inhibition of osteoclastogenesis

## CCN(CC)c1ccc(CN(c2ccccc2)S(=O)(=O)c2ccc(OC)cc2)cc1 [Compound 39]
[2]; based on LANCE signal change
  functional behaviour at CB2 receptor: behaved as CB2 receptor inverse agonists
[3]
  inhibition of osteoclastogenesis (in words): great inhibition of osteoclastogenesis

## CCN(CC)c1ccc(CN(c2ncc(C)s2)S(=O)(=O)c2ccc(OC)cc2)cc1 [Compound 45]
[2]; based on LANCE signal change
  functional behaviour at CB2 receptor: behaved as CB2 receptor inverse agonists
[3]
  inhibition of osteoclastogenesis (in words): great inhibition of osteoclastogenesis

## COc1ccc(S(=O)(=O)N(Cc2ccc(N3CCCCC3)cc2)c2ccccc2)cc1 [Compound 47]
[2]; based on LANCE signal change
  functional behaviour at CB2 receptor: behaved as CB2 receptor inverse agonists
